According to PubChem BioAssay:
The source made the active and inactive calls.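 The calls were made as follows, unless noted: active = GFP response above 150% of the DMSO level; inconclusive = fewer than 70 events counted for a yeast strain; inactive = the rest.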

What was measured:
[1] = hit retest on RPL19A-GFP reporter strain – cell-based, S. cerevisiae, flow cytometry, cherry picks, mother/daughter gates, confirmation (AID 2270;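 active = GFP response below 50% of the DMSO control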); conditions: 3 h, at 10 µM, stronger effect = lower value, 100 = same GFP as DMSO wells
[2] = yeast TOR pathway reporter LAP4-GFP change – cell-based, cherry picks, flow cytometry, mother/daughter gates, confirmation (AID 2271;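 active = GFP response above 150% of the DMSO control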;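 also: ratio of sample to DMSO plate mean so 100% equals DMSO level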); conditions: S. cerevisiae LAP4-GFP strain, 3 h, at 10 µM, stronger effect = higher value, 100 means same as DMSO control
Procedure, shortened: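 System: GFP-fusion yeast strain; Incubation: compound exposure 3 h at 30 °C, end-over-end rotation; Measured by: GFP by flow cytometry; Read-out: median GFP fluorescence as percent of plate-mean DMSO wells; Medium: synthetic complete (SC) yeast growth medium; Compound: single test-compound dose, 10 µM final; Benchmarks: DMSO-only negative wells, rapamycin 400 ng/mL positive wells.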

[3] = TOR pathway reporter MEP2-GFP, retest of hits – S. cerevisiae, flow cytometry GFP, cherry picks, confirmation (AID 2272;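 active = GFP response above 150% of the DMSO control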;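 also: ratio of well signal to plate DMSO mean so 100% equals DMSO level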); conditions: S. cerevisiae MEP2-GFP strain, 3 h, at 10 µM, stronger effect = higher value
[4] = yeast AGP1-GFP fluorescence change, single-dose – cell-based, flow cytometry, S. cerevisiae, cherry picks, confirmation (AID 2273);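 also: median GFP channel fluorescence over the whole cell population gate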; conditions: S. cerevisiae AGP1-GFP strain, 3 h, at 10 µM
[5] = TOR pathway CIT2 reporter hit retest – S. cerevisiae, GFP fusion, cherry picks, mother/daughter gates, confirmation (AID 2274); conditions: S. cerevisiae CIT2-GFP strain, flow cytometry, 3 h, at 10 µM, stronger effect = higher value
[6] = measured here: daughter cell gate
[7] = measured here: mother cell gate
[8] = measured here: daughter cell gate response
[9] = measured here: mother cell gate response

Row | Structure (SMILES) | GFP response vs DMSO [1] | GFP response vs DMSO [1, 6] [%] | GFP response vs DMSO [1, 7] [%] | GFP response relative to DMSO [2] | GFP response relative to DMSO [2, 8] [%] | GFP response relative to DMSO [2, 9] [%] | GFP response vs DMSO [3] | GFP response, % of DMSO [4] | GFP response, % of DMSO [5] | GFP response, % of DMSO [5, 6] [%] | GFP response, % of DMSO [5, 7] [%]
1 | Cc1ccn2c(NC3CCCCC3)c(-c3cccc(-c4cccc(Cl)c4)c3)nc2c1 | 95% (inactive) | 92.1 | 95.8 | 110% (inactive) | 102 | 112 | 108% (inactive) | 92.5% (inactive) | 93.5% (inactive) | 98.3 | 88.6
2 | O=[N+]([O-])c1ncccc1OCc1ccc(-c2ccccc2)cc1 | 101% (inactive) | 99.6 | 98.8 | 135% (inactive) | 138 | 131 | 160% (inactive) | 104% (inactive) | 123% (inactive) | 126 | 114
3 | COc1ccccc1N=Cc1nc(-c2ccccc2)oc1OC(C)=O | 98.2% (inactive) | 96.9 | 98.3 | 103% (inactive) | 101 | 106 | 101% (inactive) | 70.7% (inactive) | 90.1% (inactive) | 88.4 | 90.7
4 | Oc1c(Br)cc(Br)cc1C=Nc1cccc2ncccc12 | 104% (inactive) | 93.9 | 98.6 | 125% (inactive) | 110 | 126 | 103% (inactive) | 95.7% (inactive) | 97.3% (inactive) | 99.2 | 89.5
5 | Cc1cc(/C=C2/SC(=S)N(c3cccc(Cl)c3)C2=O)c(C)n1-c1cccnc1 | 107% (inactive) | 106 | 108 | 133% (inactive) | 125 | 136 | 135% (inactive) | 110% (inactive) | 118% (inactive) | 117 | 117
6 | Cc1ccc(NC(=S)N2CCSC2c2cccs2)cc1 (configuration not stated) | 98.5% (inactive) | 98.1 | 97.8 | 97.7% (inactive) | 99 | 97.4 | 108% (inactive) | 101% (inactive) | 103% (inactive) | 99.3 | 103
7 | NC(=O)C1CCN(C(=S)NCCc2ccccc2)CC1 | 97.3% (inactive) | 99.5 | 97.1 | 91.8% (inactive) | 91.3 | 93.4 | 99.3% (inactive) | 102% (inactive) | 101% (inactive) | 103 | 103
8 | O=C(O)c1ccc2ccc3ccccc3c2c1 | 96.6% (inactive) | 94.2 | 95 | 99.5% (inactive) | 97.5 | 98.4 | 96.8% (inactive) | 105% (inactive) | 122% (inactive) | 121 | 121
9 | O=C(Nc1cccc(Cl)c1N1CCCC1)c1ccc([N+](=O)[O-])o1 | 99.2% (inactive) | 96.4 | 95.8 | 99.2% (inactive) | 92.8 | 96.1 | 100% (inactive) | 97.6% (inactive) | 99.7% (inactive) | 99.1 | 91.4
10 | CC1CN(c2nnnn2-c2ccccc2)CC(C)O1 (configuration not stated) | 99% (inactive) | 99.1 | 99.8 | 102% (inactive) | 101 | 100 | 96.2% (inactive) | 100% (inactive) | 101% (inactive) | 103 | 99.7
11 | COC(=O)c1cc(S(=O)(=O)Nc2nn(C)c3ccccc23)oc1C | 97.2% (inactive) | 98.1 | 97.1 | 96.7% (inactive) | 97.6 | 94 | 100% (inactive) | 95% (inactive) | 99.7% (inactive) | 101 | 99.7
12 | Cc1nn2c(N3CCN(C(=O)c4ccco4)CC3)cc(C(C)(C)C)nc2c1-c1ccccc1 | 98.2% (inactive) | 97.6 | 98.9 | 92.8% (inactive) | 94.4 | 92.9 | 100% (inactive) | 97.6% (inactive) | 95.5% (inactive) | 97.2 | 95
13 | CCc1noc(C)c1C(=O)Nc1nc2ccc(OC)cc2s1 | 91.8% (inactive) | 92.7 | 92.5 | 108% (inactive) | 108 | 111 | 99.3% (inactive) | 95.5% (inactive) | 90.3% (inactive) | 92.3 | 90.4
14 | c1ccc(-c2n[nH]c3ccccc23)cc1 | 98.4% (inactive) | 97.1 | 97.6 | 101% (inactive) | 101 | 98.3 | 96.2% (inactive) | 92.1% (inactive) | 96.9% (inactive) | 97.2 | 97.3
15 | O=C(Oc1oc(-c2ccco2)nc1C=Nc1ccc(Cl)cc1)c1ccco1 | 104% (inactive) | 104 | 103 | 176% (active) | 154 | 188 | 112% (inactive) | 99.8% (inactive) | 89.7% (inactive) | 95.2 | 83.8
16 | COc1ccc(-c2nn(-c3ccccc3)cc2C(=O)NC(=S)NNC(=O)c2ccncc2)cc1 | 100% (inactive) | 101 | 98.3 | 105% (inactive) | 108 | 105 | 101% (inactive) | 101% (inactive) | 107% (inactive) | 108 | 104
17 | CCCCCCNC(=O)c1c(O)c2cccc3c2n(c1=O)CCC3 | 100% (inactive) | 101 | 100 | 97.9% (inactive) | 97.6 | 95.1 | 107% (inactive) | 96.8% (inactive) | 96.9% (inactive) | 97.2 | 96.1
18 | Cc1ccc(/C=C/C(=O)NC2CCCCCCC2)o1 | 98.8% (inactive) | 99.4 | 98.2 | 125% (inactive) | 120 | 130 | 102% (inactive) | 90.8% (inactive) | 101% (inactive) | 105 | 97.3
19 | C/C(=N\NC(=O)c1nonc1N)c1cccs1 | 98.2% (inactive) | 98.8 | 98.1 | 102% (inactive) | 99.3 | 100 | 99.5% (inactive) | 94.5% (inactive) | 99.3% (inactive) | 98.3 | 98
20 | CCOC(=O)c1ccc(NC(=O)c2ccc3c(c2)C(=O)N(Cc2cccnc2)C3=O)cc1 | 100% (inactive) | 99.6 | 100 | 94.1% (inactive) | 96 | 94 | 102% (inactive) | 99.3% (inactive) | 99.7% (inactive) | 101 | 98.5
21 | C=CCn1c(=N)c(C#N)cc2c(=O)n3ccccc3nc21 | 98% (inactive) | 95.4 | 93 | 99.2% (inactive) | 99.2 | 98.3 | 105% (inactive) | 100% (inactive) | 101% (inactive) | 97.2 | 87.8
22 | C/C(=N\NC(=O)c1cccc(Br)c1)c1ccccn1 | 108% (inactive) | 97.6 | 102 | 163% (active) | 149 | 166 | 122% (inactive) | 97.3% (inactive) | 108% (inactive) | 101 | 101
23 | CCc1ccc(C(=O)COC(=O)c2n[nH]c3ccccc23)cc1 | 95.8% (inactive) | 97.3 | 94 | 102% (inactive) | 101 | 104 | 101% (inactive) | 101% (inactive) | 101% (inactive) | 97.6 | 102
24 | O=C(Oc1oc(-c2ccco2)nc1C=Nc1ccccc1)c1ccco1 | 104% (inactive) | 106 | 102 | 160% (active) | 147 | 175 | 107% (inactive) | 91.2% (inactive) | 104% (inactive) | 108 | 101
25 | CCOC(=O)CNc1c(-c2ccc(O)cc2)nc2ccccn12 | 98.5% (inactive) | 99.3 | 98 | 100% (inactive) | 104 | 98.4 | 97.2% (inactive) | 104% (inactive) | 101% (inactive) | 103 | 103
26 | Cc1[nH]c2ccccc2c1C(=O)C(C)OC(=O)C1CCC1 (configuration not stated) | 98.2% (inactive) | 98.1 | 97.8 | 100% (inactive) | 101 | 100 | 110% (inactive) | 105% (inactive) | 106% (inactive) | 103 | 106
27 | Cc1ccc(/C=N/Nc2ncc(Cl)cc2Cl)s1 | 86.7% (inactive) | 62.7 | 78.2 | 331% (active) | 202 | 317 | 115% (inactive) | 81.8% (inactive) | 107% (inactive) | 95.4 | 98.5
